In ChEMBL document CHEMBL1275391, “Design, synthesis, and preclinical evaluation of new 5,6- (or 6,7-) disubstituted-2-(fluorophenyl)quinolin-4-one derivatives as potent antitumor agents” (J Med Chem, 2010):

Legend:
CCRF-CEM = assay: Growth inhibition of human CCRF-CEM cells; type: functional
HL-60(TB) = assay: Growth inhibition of human HL-60(TB) cells; type: functional
MOLT-4 = assay: Growth inhibition of human MOLT4 cells; type: functional
[1] = Growth inhibition of human […] cells; type: functional
SR = assay: Growth inhibition of human SR cells; type: functional
A549 = assay: Growth inhibition of human A549 cells; type: functional
EKVX = assay: Growth inhibition of human EKVX cells; type: functional
HOP-62 = assay: Growth inhibition of human HOP62 cells; type: functional
NCI-H226 = assay: Growth inhibition of human NCI-H226 cells; type: functional
NCI-H322M = assay: Growth inhibition of human NCI-H322M cells; type: functional
NCI-H460 [2] = assay: Growth inhibition of human NCI-H460 cells; type: functional
NCI-H522 = assay: Growth inhibition of human NCI-H522 cells; type: functional
COLO 205 = assay: Growth inhibition of human COLO205 cells; type: functional
HCC 2998 = assay: Growth inhibition of human HCC2998 cells; type: functional
HCT-116 [3] = assay: Growth inhibition of human HCT116 cells; type: functional
HT-29 = assay: Growth inhibition of human HT-29 cells; type: functional
KM12 = assay: Growth inhibition of human KM12 cells; type: functional
SF-268 = assay: Growth inhibition of human SF268 cells; type: functional
SF-539 = assay: Growth inhibition of human SF539 cells; type: functional
SNB-75 = assay: Growth inhibition of human SNB75 cells; type: functional
U-251 = assay: Growth inhibition of human U251 cells; type: functional
LOX IMVI = assay: Growth inhibition of human LOXIMVI cells; type: functional
M14 = assay: Growth inhibition of human M14 cells; type: functional
MDA-MB-435 = assay: Growth inhibition of human MDA-MB-435 cells; type: functional
SK-MEL-2 = assay: Growth inhibition of human SK-MEL-2 cells; type: functional
UACC-62 = assay: Growth inhibition of human UACC62 cells; type: functional
OVCAR-5 = assay: Growth inhibition of human OVCAR5 cells; type: functional
ACHN = assay: Growth inhibition of human ACHN cells; type: functional
CAKI-1 = assay: Growth inhibition of human Caki1 cells; type: functional
RXF 393 = assay: Growth inhibition of human RXF393 cells; type: functional
SN12C = assay: Growth inhibition of human SN12C cells; type: functional
TK-10 = assay: Growth inhibition of human TK10 cells; type: functional
DU-145 = assay: Growth inhibition of human DU145 cells; type: functional
MCF7 = assay: Growth inhibition of human MCF7 cells; type: functional
MDA-MB-231 = assay: Growth inhibition of human MDA-MB-231 cells; type: functional
BT-549 = assay: Growth inhibition of human BT549 cells; type: functional
T47D = assay: Growth inhibition of human T47D cells; type: functional
MDA-MB-468 = assay: Growth inhibition of human MDA-MB-468 cells; type: functional
HCT-116 [4] = assay: Cytotoxicity against human HCT116 cells after 48 hrs by MTT assay; type: functional, cell-based; conditions: HCT-116, 48 h
Outline: (§1)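 Cells exposed to a range of compound concentrations for 48 h, washed once with PBS, then incubated with MTT for 2 h. Formazan dissolved in DMSO and absorbance read at 570 nm. IC50 taken as the concentration giving 50% inhibition of proliferation.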

NCI-H460 [5] = assay: Cytotoxicity against human H460 cells after 48 hrs by MTT assay; type: functional, cell-based; conditions: NCI-H460, 48 h; outline: as §1
CYP1A2 = CYP1A2 (Homo sapiens, UniProt P05177); assay: Inhibition of human CYP1A2 at 10 uM; type: ADME
CYP1A2, sequence (P05177 whole entry): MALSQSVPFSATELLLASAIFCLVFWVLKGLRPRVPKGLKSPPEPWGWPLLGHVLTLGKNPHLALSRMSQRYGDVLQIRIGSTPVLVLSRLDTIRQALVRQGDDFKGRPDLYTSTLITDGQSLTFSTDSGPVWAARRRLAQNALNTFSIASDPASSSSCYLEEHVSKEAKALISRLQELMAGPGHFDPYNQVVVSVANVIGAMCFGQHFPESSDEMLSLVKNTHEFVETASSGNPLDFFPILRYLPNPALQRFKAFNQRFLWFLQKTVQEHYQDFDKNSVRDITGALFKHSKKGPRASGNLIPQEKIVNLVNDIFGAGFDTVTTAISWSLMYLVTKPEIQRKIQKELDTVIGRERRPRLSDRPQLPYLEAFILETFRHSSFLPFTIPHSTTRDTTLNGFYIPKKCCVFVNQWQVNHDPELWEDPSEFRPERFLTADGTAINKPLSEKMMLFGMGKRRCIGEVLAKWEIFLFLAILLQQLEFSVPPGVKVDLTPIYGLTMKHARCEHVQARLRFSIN

[6] = target: Phosphodiesterase 4 (Homo sapiens) (UniProt P27815+Q08499+Q07343+Q08493); assay: Inhibition of human PDE4 at 10 uM; type: protein assay
[7] = target: Tyrosine-protein kinase Yes (Homo sapiens) (UniProt P07947); assay: Inhibition of human YES1 at 10 uM
Tyrosine-protein kinase Yes (Homo sapiens), sequence (P07947 2-543 limits assumed): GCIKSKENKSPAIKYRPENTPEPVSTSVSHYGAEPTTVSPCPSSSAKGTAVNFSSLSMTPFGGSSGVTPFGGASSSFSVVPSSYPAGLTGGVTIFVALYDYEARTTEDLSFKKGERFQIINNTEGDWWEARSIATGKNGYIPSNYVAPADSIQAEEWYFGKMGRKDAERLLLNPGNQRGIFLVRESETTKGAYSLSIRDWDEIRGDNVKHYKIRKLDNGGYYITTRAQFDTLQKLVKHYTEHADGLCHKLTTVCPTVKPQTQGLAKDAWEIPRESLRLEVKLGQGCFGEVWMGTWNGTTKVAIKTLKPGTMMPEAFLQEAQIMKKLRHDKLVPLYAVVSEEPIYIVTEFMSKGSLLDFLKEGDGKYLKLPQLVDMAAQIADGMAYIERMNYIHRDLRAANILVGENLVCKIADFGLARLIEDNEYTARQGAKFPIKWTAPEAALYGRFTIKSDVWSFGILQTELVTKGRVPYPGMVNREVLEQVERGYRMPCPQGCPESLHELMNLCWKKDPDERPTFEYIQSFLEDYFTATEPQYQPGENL

[8] = read-out: pLC50 (the source's name) (converted)

COc1ccc2[nH]c(-c3cccc(F)c3)cc(=O)c2c1O
GI50 (CCRF-CEM): 0.0347 µM
CC50 (CCRF-CEM; [8]): > 100 µM
TGI (CCRF-CEM; read-out: pTGI): > 100 µM
GI50 (HL-60(TB)): 0.0224 µM
CC50 (HL-60(TB); [8]): > 100 µM
TGI (HL-60(TB); read-out: pTGI (converted)): 0.0631 µM
GI50 (MOLT-4): 0.0479 µM
CC50 (MOLT-4; [8]): > 100 µM
TGI (MOLT-4; read-out: pTGI (converted)): 19.1 µM
GI50 [1]: 0.0331 µM
CC50 [1, 8]: > 100 µM
TGI ([1]; read-out: pTGI (converted)): 16.2 µM
GI50 (SR): 0.012 µM
CC50 (SR; [8]): > 100 µM
TGI (SR; read-out: pTGI (converted)): 0.0676 µM
GI50 (A549): 0.0417 µM
CC50 (A549; [8]): 93.3 µM
TGI (A549; read-out: pTGI (converted)): 14.8 µM
GI50 (EKVX): 0.0457 µM
CC50 (EKVX; [8]): > 100 µM
TGI (EKVX; read-out: pTGI): > 100 µM
GI50 (HOP-62): 0.0501 µM
CC50 (HOP-62; [8]): 42.7 µM
TGI (HOP-62; read-out: pTGI (converted)): 14.5 µM
GI50 (NCI-H226): 1.82 µM
CC50 (NCI-H226; [8]): > 100 µM
TGI (NCI-H226; read-out: pTGI (converted)): 31.6 µM
GI50 (NCI-H322M): 0.851 µM
CC50 (NCI-H322M; [8]): > 100 µM
TGI (NCI-H322M; read-out: pTGI): > 100 µM
GI50 (NCI-H460 [2]): 0.0331 µM
CC50 (NCI-H460 [2]; [8]): 32.4 µM
TGI (NCI-H460 [2]; read-out: pTGI (converted)): 1.05 µM
GI50 (NCI-H522): 0.0144 µM
CC50 (NCI-H522; [8]): 0.0977 µM
TGI (NCI-H522; read-out: pTGI (converted)): 0.038 µM
GI50 (COLO 205): 0.0251 µM
CC50 (COLO 205; [8]): 0.832 µM
TGI (COLO 205; read-out: pTGI (converted)): 0.0661 µM
GI50 (HCC 2998): 0.0324 µM
CC50 (HCC 2998; [8]): 16.2 µM
TGI (HCC 2998; read-out: pTGI (converted)): 0.0661 µM
GI50 (HCT-116 [3]): 0.0331 µM
CC50 (HCT-116 [3]; [8]): 29.5 µM
TGI (HCT-116 [3]; read-out: pTGI (converted)): 1.78 µM
GI50 (HT-29): 0.0288 µM
CC50 (HT-29; [8]): 15.5 µM
TGI (HT-29; read-out: pTGI (converted)): 0.0759 µM
GI50 (KM12): 0.0275 µM
CC50 (KM12; [8]): 5.5 µM
TGI (KM12; read-out: pTGI (converted)): 0.151 µM
GI50 (SF-268): 0.0617 µM
CC50 (SF-268; [8]): 89.1 µM
TGI (SF-268; read-out: pTGI (converted)): 15.5 µM
GI50 (SF-539): 0.0263 µM
CC50 (SF-539; [8]): 18.6 µM
TGI (SF-539; read-out: pTGI (converted)): 0.0977 µM
GI50 (SNB-75): 0.0151 µM
CC50 (SNB-75; [8]): 44.7 µM
TGI (SNB-75; read-out: pTGI (converted)): 0.0589 µM
GI50 (U-251): 0.0427 µM
CC50 (U-251; [8]): 55 µM
TGI (U-251; read-out: pTGI (converted)): 14.5 µM
GI50 (LOX IMVI): 0.0912 µM
CC50 (LOX IMVI; [8]): > 100 µM
TGI (LOX IMVI; read-out: pTGI (converted)): 57.5 µM
GI50 (M14): 0.0191 µM
CC50 (M14; [8]): 70.8 µM
GI50 (MDA-MB-435): < 0.01 µM
CC50 (MDA-MB-435; [8]): > 100 µM
TGI (MDA-MB-435; read-out: pTGI (converted)): 0.0457 µM
GI50 (SK-MEL-2): 0.0724 µM
CC50 (SK-MEL-2; [8]): 77.6 µM
TGI (SK-MEL-2; read-out: pTGI (converted)): 15.8 µM
GI50 (UACC-62): 0.0309 µM
CC50 (UACC-62; [8]): 93.3 µM
TGI (UACC-62; read-out: pTGI (converted)): 20 µM
CC50 (OVCAR-5; [8]): 46.8 µM
TGI (OVCAR-5; read-out: pTGI (converted)): 15.8 µM
GI50 (ACHN): 0.0977 µM
CC50 (ACHN; [8]): > 100 µM
TGI (ACHN; read-out: pTGI (converted)): 33.9 µM
GI50 (CAKI-1): 0.0468 µM
CC50 (CAKI-1; [8]): > 100 µM
TGI (CAKI-1; read-out: pTGI (converted)): 22.9 µM
GI50 (RXF 393): 0.0174 µM
CC50 (RXF 393; [8]): 56.2 µM
TGI (RXF 393; read-out: pTGI (converted)): 0.0457 µM
GI50 (SN12C): 0.0617 µM
CC50 (SN12C; [8]): > 100 µM
TGI (SN12C; read-out: pTGI (converted)): 38 µM
GI50 (TK-10): 1.78 µM
CC50 (TK-10; [8]): > 100 µM
TGI (TK-10; read-out: pTGI (converted)): 67.6 µM
GI50 (DU-145): 0.0209 µM
CC50 (DU-145; [8]): 33.9 µM
TGI (DU-145; read-out: pTGI (converted)): 0.0525 µM
GI50 (MCF7): 0.0302 µM
CC50 (MCF7; [8]): > 100 µM
TGI (MCF7; read-out: pTGI): > 100 µM
GI50 (MDA-MB-231): 0.0617 µM
CC50 (MDA-MB-231; [8]): > 100 µM
TGI (MDA-MB-231; read-out: pTGI (converted)): 22.9 µM
GI50 (BT-549): 0.145 µM
CC50 (BT-549; [8]): > 100 µM
TGI (BT-549; read-out: pTGI (converted)): 26.9 µM
GI50 (T47D): 0.0282 µM
CC50 (T47D; [8]): 87.1 µM
GI50 (MDA-MB-468): 0.0398 µM
CC50 (MDA-MB-468; [8]): 0.851 µM
TGI (MDA-MB-468; read-out: pTGI (converted)): 0.219 µM
IC50 (HCT-116 [4]): 0.07 µM
IC50 (NCI-H460 [5]): 0.08 µM
inhibition at 10 µM (CYP1A2): 85%
inhibition [6]: 55%
inhibition [7]: 68%
